Measured values: ChEMBL document CHEMBL1128561, “Inhibition of uridine phosphorylase: synthesis and structure-activity relationships of aryl-substituted 5-benzyluracils and 1-[(2-hydroxyethoxy)methyl]-5-benzyluracils” (J Med Chem, 1995)
pIC50, pKi: −log10 of the molar value.

Assays:
[1] = molecular target: Uridine phosphorylase 1 (Mus musculus) (UniProt P52624); assay: The compound was tested for inhibition of uridine phosphorylase (UrdPase) from murine liver at 10 uM of concentration
[2] = molecular target: Uridine phosphorylase 1 (Mus musculus) (UniProt P52624); assay: The compound was tested for inhibition of uridine phosphorylase (UrdPase) from murine liver at 5 uM of concentration
Uridine phosphorylase 1 [3] = molecular target: T1, Uridine phosphorylase 1 (Mus musculus, UniProt P52624); assay: Inhibition of uridine phosphorylase (UrdPase) from murine liver.
Procedure, shortened: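 Murine liver UrdPase; uridine converted to uracil over 30 min at 37 °C, with enzyme set to give 10% conversion uninhibited. Stopped by 1 min at 100 °C. Uridine and uracil separated by TLC (chloroform:methanol:acetic acid 90:5:5).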

Uridine phosphorylase 1 [4] = molecular target: T1, Uridine phosphorylase 1; assay: The compound was tested for inhibition of uridine phosphorylase (UrdPase) from murine liver Value refers to activity for apparent Ki value

T1 sequence (P52624 whole entry): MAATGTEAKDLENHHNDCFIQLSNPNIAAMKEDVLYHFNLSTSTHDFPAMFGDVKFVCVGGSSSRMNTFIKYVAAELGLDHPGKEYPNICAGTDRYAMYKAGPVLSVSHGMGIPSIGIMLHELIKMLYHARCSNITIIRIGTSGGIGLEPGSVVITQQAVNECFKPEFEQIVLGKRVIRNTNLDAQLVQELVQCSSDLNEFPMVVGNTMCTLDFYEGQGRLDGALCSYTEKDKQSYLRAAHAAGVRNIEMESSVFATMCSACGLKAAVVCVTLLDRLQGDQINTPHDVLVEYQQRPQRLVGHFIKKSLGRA
Chain of Uridine phosphorylase 1 (Mus musculus) (P52624 whole entry, looked up): as the sequence (P52624 whole entry) above

Compound | pIC50 (Uridine phosphorylase 1 [3]) | further results
Oc1ncc(Cc2ccc(C(F)(F)F)cc2)c(O)n1 |  | inhibition [1]: 16%
Oc1ncc(Cc2cccc(OCc3ccccc3)c2)c(O)n1 |  | inhibition [2]: 15%
O=c1[nH]cc(Cc2cccc(OCCCC(F)(F)F)c2)c(=O)[nH]1 | 4.89 | 
COc1cccc(Cc2cn(COCCO)c(=O)[nH]c2=O)c1 |  | pKi (Uridine phosphorylase 1 [4]): 5.73
COc1ccc(Cc2cnc(O)nc2O)cc1 | 4.18 | 
CCCOc1cccc(Cc2cn(COCCO)c(=O)[nH]c2=O)c1 | 7.33 | 

Continued, in another order:

pIC50 (Uridine phosphorylase 1 [3]) | Compound | further results
5.23 | O=c1[nH]cc(Cc2ccc([N+](=O)[O-])cc2)c(=O)[nH]1 | 
3.89 | COc1ccc(Cc2c[nH]c(=O)[nH]c2=O)cc1OC | 
4.87 | O=c1[nH]cc(Cc2ccc3c(c2)OCO3)c(=O)[nH]1 | 
